# Insulin prom inh: TRM-6 insulin promoter activity inhibition; TRM-6 cells (human fetal islet line), insulin promoter-eGFP reporter, imaging; reporter expression induced with tamoxifen; inhibition, % at 2 µM; 0.9% of 130,000 active; AID 1273;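 active means inhibition above the mean plus 3 SD, with well images judged a real hit on visual review, cut at about 60% in these data, passing the limit was not always enough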
# TNAP inh noacc: TNAP (human) inhibition, acceptor-free conditions; P05186; purified TNAP, CDP-star luminescence, 30 min; AID 1012; inhibition, % at 20 µM; 0.26% of 200,000 active;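 active means tissue-nonspecific alkaline phosphatase inhibition above about 50% at 20 µM in the single-dose screen, limit read from the data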
# Target sequence (P05186 whole entry, looked up): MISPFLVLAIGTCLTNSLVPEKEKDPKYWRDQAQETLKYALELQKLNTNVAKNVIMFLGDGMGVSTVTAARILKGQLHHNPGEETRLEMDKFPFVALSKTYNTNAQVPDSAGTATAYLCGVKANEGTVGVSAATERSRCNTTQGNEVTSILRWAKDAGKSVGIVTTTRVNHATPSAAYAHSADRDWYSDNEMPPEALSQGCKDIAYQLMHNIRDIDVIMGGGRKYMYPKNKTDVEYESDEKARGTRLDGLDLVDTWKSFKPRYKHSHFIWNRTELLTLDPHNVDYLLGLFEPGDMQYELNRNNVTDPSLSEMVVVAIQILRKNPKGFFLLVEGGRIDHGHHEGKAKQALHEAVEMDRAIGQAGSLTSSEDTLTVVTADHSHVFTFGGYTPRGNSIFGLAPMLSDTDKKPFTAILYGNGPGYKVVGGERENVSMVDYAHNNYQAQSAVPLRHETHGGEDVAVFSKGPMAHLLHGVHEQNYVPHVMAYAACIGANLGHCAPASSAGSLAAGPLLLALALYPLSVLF
# Efa HMGR inh: E. faecalis class II HMG-CoA reductase inhibition. 0.41% of 190,000 active. inhibition, % at 10 µM. purified E. faecalis HMGR, NADPH absorbance 340 nm kinetic. AID 1066;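 active means inhibition above a set limit, the median over all tested compounds plus 3 SD, cut at about 9.5% in these data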;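 further: enzyme runs in reverse so mevalonate oxidation gives rising NADPH absorbance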
# TNAP act hi DEA: activators of human TNAP at high phosphate acceptor concentration; purified TNAP, CDP-star luminescence, 1 M DEA, 30 min; hits give high values; 0 = EDTA background, 1 = DMSO-only activity; P05186; AID 1136; 200,000 tested, under 10 active; activation factor at 20 µM;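 active means activation factor at least 2 at 20 µM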
#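 Dosing: 20 µM single point. System: human TNAP. Amount: TNAP 1/800 final. Incubation: 30 min, room temperature. Read-out: TNAP activation factor scaled between EDTA and DMSO control wells. Signal: luminescence from CDP-star hydrolysis. Medium: 1 M DEA, pH 9.8, Mg2+, Zn2+. Control set: EDTA negative control, DMSO positive control.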
# TNAP inh hiacc: blocks human TNAP under high phosphate acceptor concentration | P05186 | purified TNAP, CDP-star luminescence, 1 M DEA | inhibition, % at 20 µM | 0.03% of 200,000 active | AID 1135;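 active means over 50% inhibition of tissue-nonspecific alkaline phosphatase at 20 µM in the single-dose screen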
# Numbers stand for hits; n = inactive; x = not tested or not shown. Most compounds without a hit are left out; they make up all but 1.2% or so of the library.
SMILES,Insulin prom inh,TNAP inh noacc,Efa HMGR inh,TNAP act hi DEA,TNAP inh hiacc
CCOc1ccc(NC(=O)c2cnccn2)cc1,94,n,n,n,n
COC(=O)c1cc(-c2ccccc2)n[nH]1,n,92,n,n,n
CCc1ccc(OCC(=O)NC(C)C)cc1,x,n,n,n,n
Cc1nnc(SCC(=O)N2CCCC2)n(N)c1=O,n,n,10,n,n
Cc1c(-c2ccccn2)c(=O)[nH]n1-c1ccc(F)cc1,n,n,n,n,n
COc1cccc(NC(=O)Cc2ccccc2)c1,73,n,n,n,n
C=CCSc1n[nH]c(-c2ccccc2)n1,n,76,n,n,n
Cn1c(NC(=O)c2cccnc2)nc2ccccc21,x,69,n,n,n
CCN(CC)S(=O)(=O)c1ccc(N2CCOCC2)c(NC(=O)c2cc(-c3ccccn3)nc3ccccc23)c1,n,n,12,n,n
CCc1ccc(NC(=O)CCc2nc3ccccc3[nH]2)cc1,n,n,n,n,n
COc1ccc(C(=O)NCCn2cc(SCC(=O)Nc3cc(C)on3)c3ccccc32)cc1OC,x,n,n,n,n
COc1ccccc1C1NC=C([N+](=O)[O-])C=C1[N+](=O)[O-] (stereo unspecified),n,57,n,n,n
Cc1nnc(SCc2ccccc2)n(N)c1=O,x,n,n,n,n
CCc1ccc(-c2cc(C(=O)N/N=C/c3ccco3)[nH]n2)cc1,n,51,n,n,n
CC(C)(C)NC(=O)COc1ccc(-c2ccccc2)cc1,x,n,n,n,n
COc1ccc(NC(=O)c2oc3ccccc3c2NC(=O)C2CC2)cc1,n,n,11,n,n
COC(=O)c1cc(C(=O)OC)[nH]n1,x,n,n,n,n
O=C1N=c2ccc(Br)cc2=C1c1sc(=S)n(NS(=O)(=O)c2ccccc2)c1O,n,n,n,n,n
CCCc1n[nH]c2c1C(=O)CC(C)(C)C2,n,64,n,n,n
CCSc1nnc(NC(=O)CN2C(=O)C3CC=CCC3C2=O)s1 (stereo unspecified),n,n,14,n,n
S=c1[nH]nc(-c2cc3ccccc3o2)n1Cc1ccccc1,n,n,n,n,n
CC(C)(C)NC(=O)c1cc(-c2ccccc2)n[nH]1,x,92,n,n,n
CSCC[C@H](NC(=O)COc1ccc(Cl)cc1)c1nc2ccccc2[nH]1,n,n,n,n,n
CCOC(=O)c1sc(NC(=O)c2ccccc2F)c(C(N)=O)c1C,79,n,n,n,n
Cc1ccc(-n2[nH]c(C)c(/C=N/Nc3ccc([N+](=O)[O-])cc3[N+](=O)[O-])c2=O)cc1,x,n,n,n,51
SMILES,Insulin prom inh,TNAP inh noacc,Efa HMGR inh,TNAP act hi DEA,TNAP inh hiacc
O=C(CNC(=O)c1ccc(S(=O)(=O)N2CCCC2)cc1)N/N=C/c1ccc(Cl)cc1,n,n,16,n,n
CC(C)Cc1cc(C(=O)N2CCC(N3CCC(C(=O)N4CCCC4)CC3)CC2)n[nH]1,x,87,n,n,n
O=C(c1ccc2c(c1)OCO2)C1CCCN(C2CCN(CCc3ccccc3)CC2)C1 (stereo unspecified),n,n,n,n,n
Nc1ccccc1-c1nnn(CC(=O)N2CCCc3ccccc32)n1,n,n,n,n,n
Cc1ccccc1C(=O)N1CCN(c2ccc(NC(=O)c3ccco3)cc2Cl)CC1,85,n,n,n,n
O=C(O)CC1SC(=Nc2ccc(O)cc2)NC1=O (stereo unspecified),n,54,n,n,n
CC(C)OCCCNC(=O)C(C)Oc1ccccc1 (stereo unspecified),n,n,n,n,n
O=C(c1cc2ccccc2o1)N1CCC(N2CCC(C(=O)N3CCCC3)CC2)CC1,x,n,n,n,n
Cc1ccc(CC(NC(=O)c2ccccc2)C(=O)N2CCCC2C(=O)O)cc1 (stereo unspecified),n,n,n,n,n
CS(=O)(=O)N1CCC(C(=O)Nc2ccccc2)CC1,n,n,n,n,n
COc1cc(/C=N/NC(=O)c2cccc(S(=O)(=O)N3CCCCC3)c2)cc(Br)c1O,x,n,n,n,n
Cn1c(=O)c(Oc2ccc(F)cc2)c(O)c2ccccc21,64,n,n,n,n
CC(=O)Nc1ccc2c(c1)OCCO2,n,n,16,n,n
O=S(=O)(Nc1ccc(N=Nc2ccc(O)c3ccccc23)cc1)c1ccccc1,n,53,n,n,n
COc1ccc2nc(SCCN(C)C)[nH]c2c1,n,n,n,n,n
CNC(=O)c1[nH]cnc1C(=O)Nc1ccccn1,n,n,n,n,n
COc1cccc(CCC(=O)O)c1OC,89,x,n,x,x
COCCCn1c(SCC(=O)Nc2sc3c(c2C#N)CCCC3)nnc1-c1ccncc1,n,n,n,n,55
CCOC(=O)C1=C(C)NC(=O)NC1C1CC=CCC1 (stereo unspecified),n,n,n,n,n
COc1cc(NC(=O)c2ccccc2-c2ccccc2)cc(OC)c1OC,x,n,n,n,n
O=[N+]([O-])c1ccccc1N(CC1CO1)S(=O)(=O)c1ccccc1 (stereo unspecified),x,n,n,n,n
C=CCOC(=O)C1=C(C)NC(=S)NC1/C=C/c1ccccc1 (stereo unspecified),n,n,n,n,n
COc1cc(C(=O)Nc2cccc(-c3nc4cc(C)ccc4o3)c2)cc(OC)c1OC,71,n,n,n,n
Cc1nnc(SC/C=C/c2ccccc2)n(N)c1=O,n,n,9.8,n,n
O=C(Nc1cccnc1)c1cccc(S(=O)(=O)N2CCCCC2)c1,x,n,12,n,n
SMILES,Insulin prom inh,TNAP inh noacc,Efa HMGR inh,TNAP act hi DEA,TNAP inh hiacc
CN1CCN(C(=S)c2cn(Cc3ccc(Br)cc3)c3ccccc23)CC1,n,n,n,n,n
CCOC(=O)N/N=C\c1ccc([N+](=O)[O-])s1,n,n,11,n,n
COCCCn1c(SCC(=O)Nc2cccc(C(=O)OC)c2)nnc1-c1ccncc1,n,n,n,n,n
COc1cc(S(=O)(=O)N2CCC(c3nc4ccccc4s3)CC2)ccc1S(=O)(=O)NC1CCCC1,n,n,14,n,n
Cn1c(CCc2ccccc2)nnc1SCC(=O)N1CCOCC1,n,n,n,n,n
CCCc1c(C)c2ccccc2[nH]c1=O,n,n,n,n,n
CC(C)(C)OC(=O)[C@H](Cc1ccccc1)NC(=O)c1nc[nH]c1C(=O)NC1CCN(C(=O)OC(C)(C)C)CC1,x,n,n,n,n
CCC(C)(NC(=O)c1ccccn1)C(=O)NC1CCCC1 (stereo unspecified),x,n,n,n,n
Cc1ccc(C)c(S(=O)(=O)N2CCN(c3ncccn3)CC2)c1,x,n,n,n,n
